Laboratory results: ChEMBL document CHEMBL3098029, “Studies on the synthetic and structural aspects of benzosuberones bearing 2, 4-thiazolidenone moiety as potential anti-cancer agents” (Eur J Med Chem, 2014)
pIC50: −log10 of the molar value.

How the values were obtained:
A549 = assay: Cytotoxicity against human A549 cells by MTT assay; format: functional, cell-based
Procedure, shortened: (§1)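 Growth inhibition in 96-well plates, read by cell-mediated reduction of tetrazolium (MTT) to insoluble formazan, with doxorubicin as standard. Cell lines are A549 (alveolar adenocarcinoma, CCL-185), HeLa (cervical, CCL-2), MDA-MB-231 (breast, HTB26), MCF7 (breast, HTB22) and normal embryonic kidney HEK293. IC50 taken from plotted absorbance data, given as mean ± SD of three independent determinations.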

HEK293 = assay: Cytotoxicity against HEK293 cells by MTT assay; format: cell-based; settings: Homo sapiens; procedure, shortened: as §1
MCF7 = assay: Cytotoxicity against human MCF7 cells by MTT assay; format: functional, cell-based; procedure, shortened: as §1
MDA-MB-231 = assay: Cytotoxicity against human MDA-MB-231 cells by MTT assay; format: functional, cell-based; procedure, shortened: as §1
HeLa = assay: Cytotoxicity against human HeLa cells by MTT assay; format: functional, cell-based; procedure, shortened: as §1

Row | SMILES | pIC50 (A549) | pIC50 (HEK293) | pIC50 (MCF7) | pIC50 (MDA-MB-231) | pIC50 (HeLa)
1 | O=C(CN1C(=O)CSC1=O)c1ccc(Br)cc1 | 4.64 | < 4.00 | < 4.00 | < 4.00 | < 4.00
2 | Cc1cc2c(cc1C)C(Cl)=C(/C=C1\SC(=O)NC1=O)CCC2 | 5.27 | < 4.00 | < 4.00 | 5.24 | 5.23
3 | O=C1NC(=O)/C(=C/C2=C(Cl)c3ccccc3CCC2)S1 | < 4.00 | < 4.00 | < 4.00 | < 4.00 | < 4.00
4 | COc1ccc(C(=O)CN2C(=O)S/C(=C\C3=C(Cl)c4ccccc4CCC3)C2=O)cc1 | 5.26 | < 4.00 | 5.05 | < 4.00 | < 4.00
5 | Cc1cc2c(cc1C)C(Cl)=C(/C=C1\SC(=O)N(CC(=O)c3ccc(Br)cc3)C1=O)CCC2 | 5.01 | < 4.00 | 4.43 | < 4.00 | < 4.00
6 | Cc1ccc(C(=O)CN2C(=O)CSC2=O)cc1 | 4.77 | < 4.00 | < 4.00 | < 4.00 | < 4.00
7 | Cc1ccc(C(=O)CN2C(=O)S/C(=C\C3=C(Cl)c4ccccc4CCC3)C2=O)cc1 | < 4.00 | < 4.00 | < 4.00 | 5.23 | 5.10
8 | Cc1cc2c(cc1C)C(Cl)=C(/C=C1\SC(=O)N(CC(=O)c3ccc(Cl)cc3)C1=O)CCC2 | 5.46 | < 4.00 | 5.01 | < 4.00 | < 4.00
9 | O=C(CN1C(=O)CSC1=O)c1ccccc1 | 4.85 | < 4.00 | < 4.00 | < 4.00 | < 4.00
10 | O=C(CN1C(=O)S/C(=C\C2=C(Cl)c3ccccc3CCC2)C1=O)c1ccccc1 | 5.31 | < 4.00 | 5.27 | 4.87 | 5.53
11 | Cc1cc2c(cc1C)C(Cl)=C(/C=C1\SC(=O)N(CC(=O)c3ccccc3)C1=O)CCC2 | < 4.00 | < 4.00 | < 4.00 | < 4.00 | 5.10
12 | COc1ccc(C(=O)CN2C(=O)S/C(=C\C3=C(Cl)c4cc(C)c(C)cc4CCC3)C2=O)cc1 | < 4.00 | < 4.00 | < 4.00 | 5.10 | 4.75
13 | O=C(CN1C(=O)S/C(=C\C2=C(Cl)c3ccccc3CCC2)C1=O)c1ccc(Br)cc1 | 5.24 | < 4.00 | 4.29 | < 4.00 | < 4.00
14 | O=C(CN1C(=O)CSC1=O)c1ccc(Cl)cc1 | < 4.00 | 4.85 | < 4.00 | < 4.00 | < 4.00
15 | Cc1ccc(C(=O)CN2C(=O)S/C(=C\C3=C(Cl)c4cc(C)c(C)cc4CCC3)C2=O)cc1 | < 4.00 | < 4.00 | 5.72 | 4.87 | < 4.00
16 | COc1ccc(C(=O)CN2C(=O)CSC2=O)cc1 | < 4.00 | < 4.00 | < 4.00 | < 4.00 | < 4.00
17 | O=C(CN1C(=O)S/C(=C\C2=C(Cl)c3ccccc3CCC2)C1=O)c1ccc(Cl)cc1 | < 4.00 | < 4.00 | < 4.00 | < 4.00 | < 4.00
18 | COc1cccc2c1C(=O)c1c(O)c3c(c(O)c1C2=O)C[C@@](O)(C(=O)CO)C[C@@H]3O[C@H]1C[C@H](N)[C@H](O)[C@H](C)O1 [DOXORUBICIN] | – | < 4.00 | – | – | –
